Assay results: ChEMBL document CHEMBL3870305, “Synthesis, biological evaluation and molecular modeling studies of imidazo[1,2-a]pyridines derivatives as protein kinase inhibitors” (Eur J Med Chem, 2016)
Calls of active or inactive are those of the source. The calls are words filed in the database; no cut-off is given here.

How the values were obtained:
[1] = target: Dual specificity protein kinase CLK1 (Mus musculus) (UniProt P22518); assay: Competitive inhibition of full length recombinant mouse CLK1 expressed in bacteria using GRSRSRSRSRSR peptide as substrate in presence of varying levels of ATP by double-reciprocal method
Sequence of Dual specificity protein kinase CLK1 (Mus musculus) (P22518 whole entry, looked up): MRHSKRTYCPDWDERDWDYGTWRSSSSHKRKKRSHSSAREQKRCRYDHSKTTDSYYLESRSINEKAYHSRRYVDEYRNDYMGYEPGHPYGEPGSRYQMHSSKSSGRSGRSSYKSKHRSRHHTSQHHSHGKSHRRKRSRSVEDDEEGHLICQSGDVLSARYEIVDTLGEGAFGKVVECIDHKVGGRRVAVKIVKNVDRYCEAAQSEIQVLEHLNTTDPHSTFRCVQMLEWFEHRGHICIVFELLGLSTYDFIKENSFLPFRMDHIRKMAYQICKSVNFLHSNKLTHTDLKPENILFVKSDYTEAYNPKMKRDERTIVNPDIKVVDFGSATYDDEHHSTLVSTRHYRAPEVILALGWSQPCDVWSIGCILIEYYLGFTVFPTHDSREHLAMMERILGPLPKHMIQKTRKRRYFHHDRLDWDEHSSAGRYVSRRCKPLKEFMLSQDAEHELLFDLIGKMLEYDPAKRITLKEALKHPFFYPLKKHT

[2] = target: Cyclin-dependent kinase 1/cyclin B1 (Homo sapiens) (UniProt P06493+P14635); assay: Inhibition of full length recombinant human CDK1/CyclinB1 expressed in baculovirus infected Sf9 insect cells at 10 uM using histone H1 as substrate in presence of gamma[33P]ATP
Sequence of Cyclin-dependent kinase 1/cyclin B1 (Homo sapiens) (P06493 whole entry, looked up): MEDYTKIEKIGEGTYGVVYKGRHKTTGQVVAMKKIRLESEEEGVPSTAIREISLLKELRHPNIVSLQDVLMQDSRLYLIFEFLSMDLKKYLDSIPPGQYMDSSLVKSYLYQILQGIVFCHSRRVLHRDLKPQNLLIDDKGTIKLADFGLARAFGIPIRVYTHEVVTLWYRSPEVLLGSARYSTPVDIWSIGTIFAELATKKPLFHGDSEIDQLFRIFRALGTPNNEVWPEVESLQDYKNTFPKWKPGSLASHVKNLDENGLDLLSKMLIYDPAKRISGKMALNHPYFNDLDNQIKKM
Sequence of Cyclin-dependent kinase 1/cyclin B1 (Homo sapiens) (P14635 whole entry, looked up): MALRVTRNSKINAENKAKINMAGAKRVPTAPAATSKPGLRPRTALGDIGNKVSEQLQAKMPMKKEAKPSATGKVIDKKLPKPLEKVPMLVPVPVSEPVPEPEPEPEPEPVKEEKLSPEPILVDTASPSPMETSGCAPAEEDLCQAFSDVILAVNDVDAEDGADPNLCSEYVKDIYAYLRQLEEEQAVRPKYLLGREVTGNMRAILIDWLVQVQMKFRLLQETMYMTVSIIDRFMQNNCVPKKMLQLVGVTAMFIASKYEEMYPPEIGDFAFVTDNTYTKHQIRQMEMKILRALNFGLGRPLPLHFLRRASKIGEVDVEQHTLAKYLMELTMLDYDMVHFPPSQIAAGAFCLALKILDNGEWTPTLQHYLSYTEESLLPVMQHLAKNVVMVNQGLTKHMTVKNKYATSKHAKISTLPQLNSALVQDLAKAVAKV
In short: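 Buffer G (40 mM Tris pH 7.5, 20 mM MgCl2, 0.1 mg/ml BSA) with 0.8 µg/µl histone H1 and 15 µM [γ-33P]ATP. Compound tested at 10 µM; activity as % of the no-inhibitor control; n = 2, mean ± range.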

[3] = target: CDK2/Cyclin A2 (Homo sapiens) (UniProt P24941+P20248); assay: Inhibition of full length human CDK2/CyclinA at 10 uM using histone H1 as substrate in presence of gamma[33P]ATP; assay type: protein-complex assay
[4] = target: CDK9/cyclin T1 (Homo sapiens) (UniProt O60563+P50750); assay: Inhibition of full length recombinant human CDK9/CyclinT expressed in baculovirus infected Sf9 insect cells at 10 uM using YSPTSPSYSPTSPSYSPTSPSKKKK as substrate in presence of gamma[33P]ATP
[5] = target: Cyclin-dependent kinase 5/CDK5 activator 1 (Homo sapiens) (UniProt Q00535+Q15078); assay: Inhibition of full length recombinant human CDK5/p25 expressed in bacteria at 10 uM using histone H1 as substrate in presence of gamma[33P]ATP
Sequence of Cyclin-dependent kinase 5/CDK5 activator 1 (Homo sapiens) (Q00535 whole entry): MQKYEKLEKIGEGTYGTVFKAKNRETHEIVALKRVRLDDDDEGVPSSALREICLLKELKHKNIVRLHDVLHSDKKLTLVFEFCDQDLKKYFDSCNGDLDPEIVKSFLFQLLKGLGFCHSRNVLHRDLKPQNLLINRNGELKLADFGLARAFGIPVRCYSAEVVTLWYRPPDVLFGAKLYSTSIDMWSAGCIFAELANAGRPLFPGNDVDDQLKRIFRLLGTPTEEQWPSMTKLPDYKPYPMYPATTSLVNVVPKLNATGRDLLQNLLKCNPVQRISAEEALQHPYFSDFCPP
Sequence of Cyclin-dependent kinase 5/CDK5 activator 1 (Homo sapiens) (Q15078 99-307 partner limits assumed): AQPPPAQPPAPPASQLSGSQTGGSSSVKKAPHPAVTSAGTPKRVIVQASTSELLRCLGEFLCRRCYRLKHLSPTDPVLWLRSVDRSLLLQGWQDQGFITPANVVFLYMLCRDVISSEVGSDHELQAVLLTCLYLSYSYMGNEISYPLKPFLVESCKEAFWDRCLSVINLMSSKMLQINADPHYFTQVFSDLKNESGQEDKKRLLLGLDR
In short: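 Buffer B (25 mM MOPS pH 7, β-glycerophosphate, p-nitrophenyl-phosphate, EGTA, 15 mM MgCl2, DTT, orthovanadate) with 0.8 µg/µl histone H1 and 15 µM [γ-33P]ATP. Compound tested at 10 µM; activity as % of the no-inhibitor control; n = 2, mean ± range.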

[6] = target: CLK1 (Mus musculus); assay: Inhibition of CLK1 (unknown origin)
[7] = target: DYRK1A (Rattus norvegicus); assay: Inhibition of DYRK1A (unknown origin)
[8] = target: Glycogen synthase kinase-3 alpha/beta (Sus scrofa); assay: Inhibition of GSK-3 alpha/beta (unknown origin)
[9] = target: Casein kinase I delta/epsilon (Sus scrofa); assay: Inhibition of CK1 delta/epsilon (unknown origin)
[10] = test system: CLK1 (Mus musculus); assay: Inhibition of CLK1 (unknown origin) at 10 uM in presence of gamma[33P]ATP relative to control
[11] = test system: DYRK1A (Rattus norvegicus); assay: Inhibition of DYRK1A (unknown origin) at 10 uM in presence of gamma[33P]ATP relative to control

Row | inhibition [1] | inhibition [2] | inhibition [3] | inhibition [4] | inhibition [5] | IC50 [6] [µM] | IC50 [7] [µM] | IC50 [8] [µM] | IC50 [9] [µM] | inhibition [10] [%] | inhibition [11] [%] | Structure (SMILES)
1 |  |  |  |  |  | > 10 | > 10 | > 10 | > 10 |  |  | COc1cc(OC)cc(-c2cn3cc(Cl)ccc3n2)c1
2 |  |  |  |  |  | > 10 | > 10 | > 10 | > 10 |  |  | COc1cc(-c2cn3cc(Cl)ccc3n2)cc(OC)c1OC
3 |  |  |  |  |  | > 10 | > 10 | > 10 | > 10 |  |  | COc1cccc(-c2cn3cc(Cl)ccc3n2)c1
4 |  |  |  |  |  | 1.4 | 4.7 | > 10 | > 10 | > 50 | > 50 | NC(=O)c1cc(-c2cn3cc(F)ccc3n2)ccc1O

Further lines, the molecule ahead of its results:

Row | Structure (SMILES) | inhibition [1] | inhibition [2] | inhibition [3] | inhibition [4] | inhibition [5] | IC50 [6] [µM] | IC50 [7] [µM] | IC50 [8] [µM] | IC50 [9] [µM] | inhibition [10] [%] | inhibition [11] [%]
5 | NC(=O)c1cc(-c2cn3cc(Br)ccc3n2)ccc1O | Active | Active | Active | Active | Active | 0.7 | 2.6 | > 10 | > 10 | > 50 | > 50
6 | NC(=O)c1cc(-c2cn3cc(N)ccc3n2)ccc1O |  |  |  |  |  | > 10 | > 10 | > 10 | > 10 |  | 
7 | NC(=O)c1cc(-c2cn3ccccc3n2)ccc1O |  |  |  |  |  | 1 | 4 | > 10 | > 10 | > 50 | > 50
8 | NC(=O)c1cc(-c2cn3cc(-c4ccc([N+](=O)[O-])cc4)ccc3n2)ccc1O |  |  |  |  |  | > 10 | > 10 | > 10 | > 10 |  | 
9 | NC(=O)c1cc(-c2cn3cc(Cl)ccc3n2)ccc1O |  | Active | Active | Active | Active |  |  |  |  |  | 
10 | Oc1ccc(-c2cn3cc(Cl)ccc3n2)cc1 |  |  |  |  |  | > 10 | > 10 | > 10 | > 10 |  | 
11 | NC(=O)c1cc(-c2cn3cc(O)ccc3n2)ccc1O |  | Active | Active | Active | Active |  |  |  |  |  | 
